# Assay results as given in ChEMBL document CHEMBL1141908, “Inositol tripyrophosphate: a new membrane permeant allosteric effector of haemoglobin” (2005).
# Where “and” joins values, the source holds several entries; their conditions need not be identical. Identical values can stand only once.
# Tests used:
# [1] = target: Hemoglobin beta chain (Mus musculus) (UniProt P02089); assay: In vitro P50 value of free haemoglobin of murine was determined after incubation with compound (concentration 60 mM); format: functional
# Chain of Hemoglobin beta chain (Mus musculus) (P02089 whole entry): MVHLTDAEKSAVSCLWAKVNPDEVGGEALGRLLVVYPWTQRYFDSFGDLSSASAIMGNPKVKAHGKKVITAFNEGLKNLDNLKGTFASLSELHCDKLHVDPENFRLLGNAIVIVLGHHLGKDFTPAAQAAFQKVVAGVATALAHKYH
# Procedure, shortened: (§1)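 Free haemoglobin (human or murine) was mixed with a 60 mM compound solution adjusted to pH 6.9–7.1. Oxy-Hb dissociation curves were recorded on a Hemox Analyzer. P50 is the O2 partial pressure at 50% Hb saturation, and the shift is expressed as a percentage of untreated Hb. Means of three to ten P50 values were calculated, depending on the compound and species.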
# [2] = target: Hemoglobin beta chain (Mus musculus) (UniProt P02089); assay: In vitro percent P50 value of free haemoglobin of murine was determined after incubation with compound (concentration 60 mM); format: functional; procedure, shortened: as §1
# Homo sapiens [3] = species on record: Homo sapiens; assay: In vitro P50 value of whole blood of human was determined after incubation with compound (concentration 30 mM); format: functional
# Procedure, shortened: (§2)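 Whole blood (human, murine or porcine) incubated 1:1 vol/vol with effector solution at 290–310 mOsM, pH 7, for 60 min at 37 C. Cells then washed three times in 20 mM bis-Tris, pH 7, 308 mOsM. Hb–O2 curves read on a Hemox Analyzer in 20 mM Hemox buffer, pH 7.1–7.2, 37 C. P50 shift in % reported as mean of four values ± SD.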
# Mus musculus [4] = species on record: Mus musculus; assay: In vitro P50 value of whole blood of murine was determined after incubation with compound (concentration 30 mM); format: functional; procedure, shortened: as §2
# Homo sapiens [5] = species on record: Homo sapiens; assay: In vitro percent P50 value of whole blood of human was determined after incubation with compound (concentration 30 mM); format: functional; procedure, shortened: as §2
# Mus musculus [6] = species on record: Mus musculus; assay: In vitro percent P50 value of whole blood of murine was determined after incubation with compound (concentration 30 mM); format: functional; procedure, shortened: as §2
# [7] = In vitro P50 value of whole blood of procine was determined after incubation with compound (concentration 30 mM); format: functional, Sus scrofa; settings: in the assay text read “concentration 60 mM” for “concentration 30 mM”; procedure, shortened: as §2
# Homo sapiens [8] = species on record: Homo sapiens; assay: In vitro percent P50 value of whole blood of human was determined after incubation with compound (concentration 60 mM); format: functional; procedure, shortened: as §2
# Mus musculus [9] = species on record: Mus musculus; assay: In vitro percent P50 value of whole blood of murine was determined after incubation with compound (concentration 4 mM); format: functional; procedure, shortened: as §2
# [10] = In vitro percent P50 value of whole blood of procine was determined after incubation with compound (concentration 60 mM); format: functional, Sus scrofa; procedure, shortened: as §2
# Mus musculus [11] = species on record: Mus musculus; assay: In vitro percent P50 value of whole blood of murine was determined after incubation with compound (concentration 60 mM); format: functional; procedure, shortened: as §2
# [12] = target: Hemoglobin subunit beta (Sus scrofa) (UniProt P02067); assay: In vitro P50 value of free haemoglobin of procine was determined after incubation with compound (concentration 60 mM); format: functional
# Chain of Hemoglobin subunit beta (Sus scrofa) (P02067 whole entry): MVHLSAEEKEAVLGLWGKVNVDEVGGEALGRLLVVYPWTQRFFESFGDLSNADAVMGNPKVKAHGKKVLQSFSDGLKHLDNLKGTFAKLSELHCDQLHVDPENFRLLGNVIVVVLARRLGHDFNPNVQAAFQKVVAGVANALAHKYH
# Procedure, shortened: (§3)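 Porcine free Hb mixed with the effector solution (60 mM; pH adjusted to 6.9–7.1). Hb–O2 dissociation curves recorded on a Hemox Analyzer. P50 is the pO2 at 50% Hb saturation. Shift reported as % change versus control; means of three P50 values.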
# [13] = target: Hemoglobin subunit beta (Sus scrofa) (UniProt P02067); assay: In vitro percent P50 value of free haemoglobin of procine was determined after incubation with compound (concentration 60 mM); format: functional; procedure, shortened: as §3
# [14] = In vitro P50 value of free haemoglobin of human was determined after incubation with compound (concentration 60 mM)
# [15] = In vitro percent P50 value of free haemoglobin of human was determined after incubation with compound (concentration 60 mM)
SMILES,P50 [1],P50 [2],P50 (Mus musculus [4]) [Torr],P50 (Mus musculus [6]) [%],further results
CN(C)C1CCCCC1.CN(C)C1CCCCC1.CN(C)C1CCCCC1.CN(C)C1CCCCC1.CN(C)C1CCCCC1.CN(C)C1CCCCC1.O=P1(O)OC2C3OP(=O)(O)OP(=O)(O)OC3C3OP(=O)(O)OP(=O)(O)OC3C2OP(=O)(O)O1 (centres undefined) [listing 1 of 2 here],45.1 Torr,81%,–,–,–
O=P1(O)OC2C3OP(=O)(O)OP(=O)(O)OC3C3OP(=O)(O)OP(=O)(O)OC3C2OP(=O)(O)O1.c1ccncc1.c1ccncc1.c1ccncc1.c1ccncc1.c1ccncc1 (centres undefined) [ITPP PYRIDINIUM SALT],–,–,42.7,13,P50 (Homo sapiens [3]): 24.3 Torr; P50 (Homo sapiens [5]): 10%
O=P1([O-])OC2C3OP(=O)([O-])OP(=O)([O-])OC3C3OP(=O)([O-])OP(=O)([O-])OC3C2OP(=O)([O-])O1.[Na+].[Na+].[Na+].[Na+].[Na+].[Na+] (centres undefined) [ITPP SODIUM SALT],–,–,–,–,P50 (Homo sapiens [3]): 30.8 Torr; P50 [7]: 44.2 Torr; P50 (Homo sapiens [8]): 39%; P50 (Mus musculus [9]): 29%; P50 [10]: 40%
C1CNCCN1.C1CNCCN1.C1CNCCN1.C1CNCCN1.C1CNCCN1.C1CNCCN1.O=P1(O)OC2C3OP(=O)(O)OP(=O)(O)OC3C3OP(=O)(O)OP(=O)(O)OC3C2OP(=O)(O)O1 (centres undefined) [ITPP PIPERAZINIUM],–,–,41.9,7,–
NC1CCCCCC1.NC1CCCCCC1.NC1CCCCCC1.NC1CCCCCC1.NC1CCCCCC1.NC1CCCCCC1.O=P1(O)OC2C3OP(=O)(O)OP(=O)(O)OC3C3OP(=O)(O)OP(=O)(O)OC3C2OP(=O)(O)O1 (centres undefined) [listing 1 of 2 here],–,–,41.3,9,–
C1CNCCN1.C1CNCCN1.C1CNCCN1.O=P1(O)OC2C3OP(=O)(O)OP(=O)(O)OC3C3OP(=O)(O)OP(=O)(O)OC3C2OP(=O)(O)O1 (centres undefined) [ITPP TRIPIPERAZINIUM SALT],–,–,42.3,8,–
O=P1([O-])OC2C3OP(=O)([O-])OP(=O)([O-])OC3C3OP(=O)([O-])OP(=O)([O-])OC3C2OP(=O)([O-])O1.[Ca+2].[Ca+2].[Ca+2] (centres undefined),–,–,55.3,–,P50 (Homo sapiens [3]): 31 Torr; P50 (Homo sapiens [5]): 25%; P50 (Mus musculus [11]): 38%
CN(C)C1CCCCC1.CN(C)C1CCCCC1.CN(C)C1CCCCC1.CN(C)C1CCCCC1.CN(C)C1CCCCC1.CN(C)C1CCCCC1.O=P1(O)OC2C3OP(=O)(O)OP(=O)(O)OC3C3OP(=O)(O)OP(=O)(O)OC3C2OP(=O)(O)O1 (centres undefined) [listing 2 of 2 here],–,–,45.5,20,–
NC1CCCCCC1.NC1CCCCCC1.NC1CCCCCC1.NC1CCCCCC1.NC1CCCCCC1.NC1CCCCCC1.O=P1(O)OC2C3OP(=O)(O)OP(=O)(O)OC3C3OP(=O)(O)OP(=O)(O)OC3C2OP(=O)(O)O1 (centres undefined) [listing 2 of 2 here],43.8 Torr,76%,–,–,–
O=P1(O)OC2C3OP(=O)(O)OP(=O)(O)OC3C3OP(=O)(O)OP(=O)(O)OC3C2OP(=O)(O)O1 (centres undefined),69.7 Torr [middle of 4 runs],189% [middle of 4 runs],–,–,P50 [12]: 68.1 Torr; P50 [13]: 209%; P50 [14]: 49.8 Torr and 33.1 Torr; P50 [15]: 225% and 170%
NC1CCCCCCC1.NC1CCCCCCC1.NC1CCCCCCC1.NC1CCCCCCC1.NC1CCCCCCC1.NC1CCCCCCC1.O=P1(O)OC2C3OP(=O)(O)OP(=O)(O)OC3C3OP(=O)(O)OP(=O)(O)OC3C2OP(=O)(O)O1 (centres undefined) [listing 1 of 2 here],30.6 Torr,23%,–,–,–
NC1CCCCCCC1.NC1CCCCCCC1.NC1CCCCCCC1.NC1CCCCCCC1.NC1CCCCCCC1.NC1CCCCCCC1.O=P1(O)OC2C3OP(=O)(O)OP(=O)(O)OC3C3OP(=O)(O)OP(=O)(O)OC3C2OP(=O)(O)O1 (centres undefined) [listing 2 of 2 here],–,–,41.7,10,–
O=P1(O)OC2C3OP(=O)(O)OP(=O)(O)OC3C3OP(=O)(O)OP(=O)(O)OC3C2OP(=O)(O)O1.c1ccncc1.c1ccncc1.c1ccncc1.c1ccncc1.c1ccncc1 (centres undefined),50 Torr,100%,–,–,P50 [14]: 31.6 Torr; P50 [15]: 107%
